Results taken from publication PMC12215001 (Scientific Reports, 2025).

Legend:
N/P(14) cells [1] = assay: Western blot analysis; format: cell-based
Procedure, shortened: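 N/P(14) cells were treated two ways: a concentration series for 24–48 h, or 10 µM for 6–48 h. Lysis was in SDS buffer, followed by SDS-PAGE and PVDF blotting. Probes: caspases, PARP, a CK2 substrate consensus (pS/pT)DXE antibody, and phospho-Akt (S129)/Akt and phospho-XRCC1. Bands were normalized to GAPDH as fold of control. Mean±S.D., n = 3, one-way ANOVA with Dunnett.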

[2] = test system: SV-HUC-1 cells (normal uroepithelial); assay: SRB assay, cell growth inhibition; format: cell-based; conditions: SV-HUC1, 48 h
Procedure, shortened: (§1)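 Cell lines: NTUB1 and N/P(14) in RPMI 1640, J82 in EMEM, and J82R (J82 adapted stepwise to 10 µM cisplatin); all in 10% FBS at 37 °C, 5% CO2, passage <10, mycoplasma-tested. SV-HUC-1 was grown in F12K. Cells were treated 48 h in 96-well plates, then TCA-fixed (10%) and stained with 0.4% SRB. After 1% acetic acid washes, dye was dissolved in 10 mM Tris base and read at 515 nm. GI50 = concentration giving 50% growth inhibition.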

N/P(14) cells [3] = assay: SRB assay, combination index; format: cell-based; conditions: 48 h, CI below one indicates synergism
Procedure, shortened: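 N/P(14) cells got doxorubicin or mitomycin C, with or without test compound, for 48 h. Growth was measured by SRB staining: TCA fixation, 1% acetic acid wash, Tris solubilization, absorbance at 515 nm. Combination index was computed from the combined dose–effect data; CI < 1 taken as synergism.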

[4] = test system: N/P(14) cells (cisplatin-resistant subline of NTUB1); assay: SRB assay, cell growth inhibition; format: cell-based
Procedure, shortened: as §1

J82R cells = assay: Western blot analysis; format: cell-based; conditions: 24-48 h
Procedure, shortened: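 J82R cells got the indicated test compound concentrations for 24–48 h. Proteins were extracted in SDS lysis buffer, run on SDS-PAGE, transferred to PVDF, and probed for caspase-3, -8, -9 and PARP. Band densities were normalized to GAPDH and expressed as fold of untreated control. Mean±S.D., n = 3–4, one-way ANOVA with Dunnett's test.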

N/P(14) cells [5] = assay: Cell cycle analysis, propidium iodide staining and flow cytometry; format: cell-based; conditions: 24-48 h, time- and concentration-dependent
[6] = test system: J82R cells (cisplatin-resistant subline of J82); assay: SRB assay, cell growth inhibition; format: cell-based; conditions: 48 h
Procedure, shortened: as §1

N/P(14) cells [7] = assay: RT-qPCR and Western blot of base excision repair genes; format: cell-based; conditions: 5 µM, 24 h (RT-qPCR)
Procedure, shortened: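 For mRNA, cells got 5 µM test compound for 24 h. RNA was taken by TRIzol with 1-bromo-3-chloropropane phase separation and isopropanol precipitation, reverse-transcribed, then run by green-dye qPCR with gene-specific primers (n = 3, unpaired two-tailed t-test). Protein levels were read by western blot, with band densities normalized to GAPDH.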

CK2α = CK2α (Homo sapiens, UniProt P68400); assay: In vitro CK2α kinase activity assay; format: biochemical; conditions: 10-dose, threefold serial dilution starting at 100 µM, 10 µM ATP
Sequence of CK2α (P68400 whole entry): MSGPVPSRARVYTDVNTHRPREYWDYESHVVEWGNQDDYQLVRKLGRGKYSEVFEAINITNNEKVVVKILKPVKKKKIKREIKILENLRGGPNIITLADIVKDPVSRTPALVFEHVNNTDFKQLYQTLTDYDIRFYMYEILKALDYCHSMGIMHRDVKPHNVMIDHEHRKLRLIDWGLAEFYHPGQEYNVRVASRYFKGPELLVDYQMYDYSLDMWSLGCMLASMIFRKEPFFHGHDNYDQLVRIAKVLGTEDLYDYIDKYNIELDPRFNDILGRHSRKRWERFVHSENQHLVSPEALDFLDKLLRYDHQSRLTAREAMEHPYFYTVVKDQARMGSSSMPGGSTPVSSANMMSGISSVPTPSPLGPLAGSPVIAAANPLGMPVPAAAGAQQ

J82 cells = assay: SRB assay, cell growth inhibition; format: cell-based; conditions: 48 h
Procedure, shortened: as §1

NTUB1 cells = assay: SRB assay, cell growth inhibition; format: cell-based; conditions: 48 h
Procedure, shortened: as §1

SMILES: O=C(O)c1ccc2c(c1)nc(Nc1cccc(Cl)c1)c1ccncc12 [CX-4945, reference compound]
- PARP cleavage (N/P(14) cells [1]; 24 h): increased
- phosphorylation of the downstream targets Akt and XRCC1 (N/P(14) cells [1]; 24 h, concentration-dependent): decreased

SMILES: O=c1cc(-c2ccc(Oc3c(O)cc4oc(-c5ccc(O)cc5)cc(=O)c4c3O)cc2)oc2cc(O)cc(O)c12 [Hinokiflavone]
- GI50 [2]: 4.09 µM
- combination index (CI) (N/P(14) cells [3]; HNK with doxorubicin): below 1
- combination index (CI) (N/P(14) cells [3]; HNK with mitomycin C): below 1
- GI50 ([4]; NTUB1, 48 h): 1.48 µM
- cleavage of caspase-3, caspase-8, caspase-9, and PARP (N/P(14) cells [1]; 24-48 h): enhanced
- phosphorylation of the CK2 substrate consensus sequence ((pS/pT)DXE) (N/P(14) cells [1]; 24 h and 48 h, concentration-dependent): suppressed
- cleavage of caspase-3, caspase-8, caspase-9, and PARP (J82R cells): enhanced
- accumulation of cells in the sub-G1 phase (N/P(14) cells [5]): significantly increased
- GI50 [6]: 0.98 µM
- mRNA and protein levels of MUTYH, OGG1, and XRCC1 (N/P(14) cells [7]): reduced
- CK2α kinase activity (CK2α): inhibited CK2α activity in a concentration-dependent manner

SMILES: N.N.[Cl][Pt][Cl] [cisplatin, reference compound]
- GI50 ([4]; N/P(14) cells, 48 h, SRB assay): 47.4 µM
- GI50 (J82 cells): 2.58 µM
- GI50 ([6]; J82R cells, SRB assay): 9.47 µM
- GI50 (NTUB1 cells): 7.89 µM
